Source: publication PMC8853703 (Chemical research in toxicology, 2021)

Experiments:
Format in all cases: cell-based, porcine
LLC-PK1 cells [1] = test: JC-10 mitochondrial transmembrane potential assay; details: for effect of cisplatin on ΔΨm: CDDP 20 μM alone
caspase-3 = test: Caspase-3 activity assay; details: CDDP 20 μM alone, 24 h
LLC-PK1 cells [2] = test: CM-H2DCFDA general reactive oxygen species quantitation assay; details: CDDP 20 μM alone, 24 h
Summary of the method: (§1)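 LLC-PK1 cells (M199, 10% FBS, 1% PS; 37 °C, 5% CO2) were seeded at 1×10^4 cells/well overnight. Probe loading was 5 μM CM-H2DCFDA for 30 min (general ROS) or 2.5 μM MitoSOX Red for 10 min (mitochondrial superoxide), then 3 PBS washes. […] After PBS washes, fluorescence was read in PBS at Ex/Em 485/535 nm (DCF) or 510/580 nm (MitoSOX). Three independent experiments.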

LLC-PK1 cells [3] = test: MitoSOX Red mitochondrial superoxide detection assay; details: CDDP 20 μM alone, 24 h
Summary of the method: as §1

caspase-9 = test: Caspase-9 activity assay; details: CDDP 20 μM alone, 24 h
Summary of the method: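 Supernatant was mixed 1:1 with HEPES pH 7.4 caspase buffer (CHAPS, glycerol, EDTA, 10 mM DTT) holding 100 μM Ac-LEHD-pNA. Incubation was 90 min at 37 °C, read as absorbance at 400 nm, with activity normalised to BCA total protein.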

| SMILES | ΔΨm with positive control (LLC-PK1 cells [1]; FCCP 10 μM) | effect of cisplatin on caspase-3 activity (caspase-3) | effect of cisplatin on general ROS (LLC-PK1 cells [2]) | effect of cisplatin on O2•− generated in mitochondria (LLC-PK1 cells [3]) | effect of cisplatin on ΔΨm (LLC-PK1 cells [1]; 6 h) | effect of cisplatin on ΔΨm (LLC-PK1 cells [1]; 24 h) | effect of cisplatin on ΔΨm (LLC-PK1 cells [1]; 48 h) | effect of cisplatin on caspase-9 activity (caspase-9) |
| --- | --- | --- | --- | --- | --- | --- | --- | --- |
| N#CC(C#N)=NNc1ccc(OC(F)(F)F)cc1 [FCCP, Carbonyl cyanide-p-trifluoromethoxyphenylhydrazone] | depolarized ΔΨm |  |  |  |  |  |  |  |
| N.N.[Cl][Pt][Cl] [cisplatin, cis-Diamminedichloroplatinum (II), reference compound] |  | greatly elevated | increased | increased | not significantly affected | substantial loss of the ΔΨm | nearly complete gradient collapse | greatly elevated |
